ChEMBL document CHEMBL3351352, “Discovery of a novel series of potent MK2 non-ATP competitive inhibitors using 1,2-substituted azoles as cis-amide isosteres” (Bioorg Med Chem Lett, 2014)
Each block holds one molecule with its values, some of them ahead of it. Active and inactive are the calls of the source. The calls are words filed in the database; no cut-off is given here.

How the values were obtained:
Ephrin type-B receptor 4 = Ephrin type-B receptor 4 (Homo sapiens, UniProt P54760); assay: Inhibition of EPHB4 (unknown origin)
Chain of Ephrin type-B receptor 4 (P54760 whole entry): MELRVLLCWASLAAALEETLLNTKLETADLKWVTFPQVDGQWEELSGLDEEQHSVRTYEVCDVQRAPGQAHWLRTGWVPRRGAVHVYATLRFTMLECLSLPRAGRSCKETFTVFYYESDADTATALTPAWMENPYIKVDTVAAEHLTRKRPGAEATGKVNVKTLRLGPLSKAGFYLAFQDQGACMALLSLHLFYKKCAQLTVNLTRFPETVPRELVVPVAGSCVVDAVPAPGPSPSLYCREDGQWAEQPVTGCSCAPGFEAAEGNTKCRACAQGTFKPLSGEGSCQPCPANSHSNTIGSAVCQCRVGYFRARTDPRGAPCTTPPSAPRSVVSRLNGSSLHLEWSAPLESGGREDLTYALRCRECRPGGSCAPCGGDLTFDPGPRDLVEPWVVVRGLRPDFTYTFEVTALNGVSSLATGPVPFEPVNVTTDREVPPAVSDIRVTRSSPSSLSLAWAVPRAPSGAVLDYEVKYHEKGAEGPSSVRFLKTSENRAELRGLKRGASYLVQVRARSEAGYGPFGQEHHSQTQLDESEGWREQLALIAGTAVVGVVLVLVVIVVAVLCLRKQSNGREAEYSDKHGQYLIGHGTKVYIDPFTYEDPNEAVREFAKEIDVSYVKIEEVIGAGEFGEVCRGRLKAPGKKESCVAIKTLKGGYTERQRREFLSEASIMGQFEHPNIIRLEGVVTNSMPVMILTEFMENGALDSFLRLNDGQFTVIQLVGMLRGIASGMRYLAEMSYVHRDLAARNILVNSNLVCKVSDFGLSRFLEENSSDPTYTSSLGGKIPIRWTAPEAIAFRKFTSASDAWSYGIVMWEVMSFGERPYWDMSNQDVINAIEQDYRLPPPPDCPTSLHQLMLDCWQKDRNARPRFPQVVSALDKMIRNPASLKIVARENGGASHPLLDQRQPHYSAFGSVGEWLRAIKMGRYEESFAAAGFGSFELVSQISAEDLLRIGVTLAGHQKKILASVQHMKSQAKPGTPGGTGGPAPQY

[1] = target: Glycogen synthase kinase-3 beta (Homo sapiens, UniProt P49841); assay: Inhibition of GSK3B (unknown origin)
[2] = target: Calcium/calmodulin-dependent protein kinase type IV (Homo sapiens, UniProt Q16566); assay: Inhibition of CAMK4 (unknown origin)
THP-1 = assay: Inhibition of LPS-induced TNFalpha production in human THP1 cells pre-incubated for 30 mins before LPS challenge measured 3 hrs after LPS addition
[3] = target: T1, MAP kinase-activated protein kinase 2 (Homo sapiens, UniProt P49137); assay: Inhibition of MK2 in human THP1 cells assessed as reduction in LPS-induced HSP27 Ser78 phosphorylation after 60 mins; type: cell-based, THP-1
Target sequence in this assay (P49137 whole entry): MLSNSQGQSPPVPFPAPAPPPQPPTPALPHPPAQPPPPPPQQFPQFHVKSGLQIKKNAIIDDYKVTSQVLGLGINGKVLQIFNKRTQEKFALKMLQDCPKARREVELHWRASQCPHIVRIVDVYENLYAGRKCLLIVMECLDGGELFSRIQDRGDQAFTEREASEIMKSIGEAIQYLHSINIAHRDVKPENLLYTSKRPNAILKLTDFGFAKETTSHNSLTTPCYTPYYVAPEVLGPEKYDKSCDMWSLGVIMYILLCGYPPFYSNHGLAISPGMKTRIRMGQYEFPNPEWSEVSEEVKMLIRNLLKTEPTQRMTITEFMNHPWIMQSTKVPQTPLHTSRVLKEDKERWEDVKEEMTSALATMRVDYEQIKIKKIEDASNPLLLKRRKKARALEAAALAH

[4] = Protein binding in human plasma; type: ADME, cell-free; conditions: read-out: PPB (converted)
[5] = Permeability in human Caco2 cells; type: ADME, cell-based; conditions: Caco-2, read-out: permeability
[6] = AUC (0 to 6 hrs) in Sprague-Dawley rat at 10 mg/kg, po; type: ADME, organism-based; set-up: time < 6 hr, dose 10 mg/kg, route oral; conditions: plasma
Summary of the method: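 Sprague–Dawley rats were dosed orally with the compound in 20% HPBCD vehicle. AUC was calculated over 0 to 6 h.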

[7] = target: T1, MAP kinase-activated protein kinase 2; assay: Inhibition of MK2 (unknown origin) incubated for 30 mins by MK2 IMAP assay
Target sequence in this assay (P49137 whole entry): as above

[8] = target: T1, MAP kinase-activated protein kinase 2; assay: Non-ATP competitive inhibition of MK2 (unknown origin) incubated for 30 mins in presence of 1 uM and 100 uM ATP by MK2 IMAP assay
Summary of the method: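 Inhibitor, ATP and MK2 (final 50 pM) were preincubated 30 min. TAMRA-labelled peptide (final 100 nM) was added for 30 min; final DMSO was 1%. Progressive binding reagent stopped the reaction (30 min); read at ex 530/em 580 nm. Values are means of duplicates or triplicates.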
Target sequence in this assay (P49137 whole entry, looked up): as the sequence (P49137 whole entry) above

[9] = target: Receptor-type tyrosine-protein kinase FLT3 (Homo sapiens, UniProt P36888); assay: Inhibition of FLT3 (unknown origin)
[10] = target: Serine/threonine-protein kinase PLK3 (Homo sapiens, UniProt Q9H4B4); assay: Inhibition of PLK3 (unknown origin)
[11] = target: Casein kinase I isoform delta (Homo sapiens, UniProt P48730); assay: Inhibition of CSNK1D (unknown origin)
[12] = target: Serine/threonine-protein kinase Nek2 (Homo sapiens, UniProt P51955); assay: Inhibition of NEK2 (unknown origin)
[13] = target: Protein kinase C alpha type (Homo sapiens, UniProt P17252); assay: Inhibition of PKCA (unknown origin)
[14] = target: Interleukin-1 receptor-associated kinase 4 (Homo sapiens, UniProt Q9NWZ3); assay: Inhibition of IRAK4 (unknown origin)
[15] = target: RAC-alpha serine/threonine-protein kinase (Homo sapiens, UniProt P31749); assay: Inhibition of AKT1 (unknown origin)
[16] = target: Inhibitor of nuclear factor kappa-B kinase subunit beta (Homo sapiens, UniProt O14920); assay: Inhibition of IKKB (unknown origin)
[17] = target: Cyclin-dependent kinase 2 (Homo sapiens, UniProt P24941); assay: Inhibition of CDK2 (unknown origin)
[18] = target: Ribosomal protein S6 kinase alpha-3 (Homo sapiens, UniProt P51812); assay: Inhibition of RSK2 (unknown origin)
[19] = target: Rho-associated protein kinase 2 (Homo sapiens, UniProt O75116); assay: Inhibition of ROCK2 (unknown origin)
Chain of Rho-associated protein kinase 2 (O75116 whole entry): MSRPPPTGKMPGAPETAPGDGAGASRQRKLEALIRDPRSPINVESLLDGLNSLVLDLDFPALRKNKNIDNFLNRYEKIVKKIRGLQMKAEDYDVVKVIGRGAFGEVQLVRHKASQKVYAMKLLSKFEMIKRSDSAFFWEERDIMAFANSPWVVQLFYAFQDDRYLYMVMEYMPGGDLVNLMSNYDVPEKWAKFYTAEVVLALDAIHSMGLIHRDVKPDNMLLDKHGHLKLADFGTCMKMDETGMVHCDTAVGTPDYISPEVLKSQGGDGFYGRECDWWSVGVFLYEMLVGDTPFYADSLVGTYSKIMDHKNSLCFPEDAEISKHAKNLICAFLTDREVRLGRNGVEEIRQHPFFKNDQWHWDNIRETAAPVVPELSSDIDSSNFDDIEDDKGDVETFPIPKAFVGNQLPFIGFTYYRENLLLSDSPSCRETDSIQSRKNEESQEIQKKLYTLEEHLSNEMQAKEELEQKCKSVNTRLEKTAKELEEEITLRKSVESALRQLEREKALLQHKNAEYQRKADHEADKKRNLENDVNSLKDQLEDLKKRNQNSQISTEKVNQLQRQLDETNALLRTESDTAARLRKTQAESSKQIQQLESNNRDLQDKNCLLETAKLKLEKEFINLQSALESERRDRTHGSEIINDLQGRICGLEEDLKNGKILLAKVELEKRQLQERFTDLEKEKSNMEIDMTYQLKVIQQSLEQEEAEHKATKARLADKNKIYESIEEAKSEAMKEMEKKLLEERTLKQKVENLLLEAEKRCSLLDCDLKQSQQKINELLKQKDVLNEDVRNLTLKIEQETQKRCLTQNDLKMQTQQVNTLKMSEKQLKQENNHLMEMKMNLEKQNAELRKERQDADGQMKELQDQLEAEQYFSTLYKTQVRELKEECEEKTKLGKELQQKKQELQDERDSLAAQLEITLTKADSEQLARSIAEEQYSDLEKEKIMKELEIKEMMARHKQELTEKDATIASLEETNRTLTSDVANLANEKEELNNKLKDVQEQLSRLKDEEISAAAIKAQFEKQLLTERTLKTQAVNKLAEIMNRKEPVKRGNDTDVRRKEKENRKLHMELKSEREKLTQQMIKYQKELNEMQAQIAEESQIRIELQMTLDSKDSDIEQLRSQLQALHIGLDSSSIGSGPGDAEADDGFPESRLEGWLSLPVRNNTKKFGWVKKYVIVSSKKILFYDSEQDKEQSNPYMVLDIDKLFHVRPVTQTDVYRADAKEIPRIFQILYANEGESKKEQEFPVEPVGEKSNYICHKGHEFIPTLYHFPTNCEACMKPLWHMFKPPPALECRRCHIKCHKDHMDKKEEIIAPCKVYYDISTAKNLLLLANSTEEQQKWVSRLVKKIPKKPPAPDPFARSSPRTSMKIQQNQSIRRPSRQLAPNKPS

[20] = target: Tyrosine-protein kinase JAK2 (Homo sapiens, UniProt O60674); assay: Inhibition of JAK2 (unknown origin)
[21] = target: Vascular endothelial growth factor receptor 2 (Homo sapiens, UniProt P35968); assay: Inhibition of KDR (unknown origin)
[22] = target: Hepatocyte growth factor receptor (Homo sapiens, UniProt P08581); assay: Inhibition of MET (unknown origin)
[23] = target: Testis-specific serine/threonine-protein kinase 2 (Homo sapiens, UniProt Q96PF2); assay: Inhibition of TSSK2 (unknown origin)
[24] = target: Serine/threonine-protein kinase 3 (Homo sapiens, UniProt Q13188); assay: Inhibition of MST2 (unknown origin)
Chain of Serine/threonine-protein kinase 3 (Q13188 whole entry): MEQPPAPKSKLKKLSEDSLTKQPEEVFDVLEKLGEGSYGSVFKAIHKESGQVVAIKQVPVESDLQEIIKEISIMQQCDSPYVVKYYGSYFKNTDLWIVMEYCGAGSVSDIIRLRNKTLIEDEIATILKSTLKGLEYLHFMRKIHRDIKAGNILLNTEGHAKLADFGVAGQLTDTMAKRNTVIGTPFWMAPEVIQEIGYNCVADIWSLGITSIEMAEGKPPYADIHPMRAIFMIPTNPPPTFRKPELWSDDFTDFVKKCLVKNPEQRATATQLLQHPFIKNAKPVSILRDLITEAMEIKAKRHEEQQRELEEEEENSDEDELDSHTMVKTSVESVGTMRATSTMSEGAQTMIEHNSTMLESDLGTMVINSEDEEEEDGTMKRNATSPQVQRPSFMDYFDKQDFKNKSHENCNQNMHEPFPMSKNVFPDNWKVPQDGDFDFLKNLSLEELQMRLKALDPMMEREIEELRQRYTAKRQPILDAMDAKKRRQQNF

[25] = target: Tyrosine-protein kinase Lck (Homo sapiens, UniProt P06239); assay: Inhibition of LCK (unknown origin)
[26] = target: Insulin-like growth factor 1 receptor (Homo sapiens, UniProt P08069); assay: Inhibition of IGF1R (unknown origin)
Chain of Insulin-like growth factor 1 receptor (P08069 31-736 limits assumed): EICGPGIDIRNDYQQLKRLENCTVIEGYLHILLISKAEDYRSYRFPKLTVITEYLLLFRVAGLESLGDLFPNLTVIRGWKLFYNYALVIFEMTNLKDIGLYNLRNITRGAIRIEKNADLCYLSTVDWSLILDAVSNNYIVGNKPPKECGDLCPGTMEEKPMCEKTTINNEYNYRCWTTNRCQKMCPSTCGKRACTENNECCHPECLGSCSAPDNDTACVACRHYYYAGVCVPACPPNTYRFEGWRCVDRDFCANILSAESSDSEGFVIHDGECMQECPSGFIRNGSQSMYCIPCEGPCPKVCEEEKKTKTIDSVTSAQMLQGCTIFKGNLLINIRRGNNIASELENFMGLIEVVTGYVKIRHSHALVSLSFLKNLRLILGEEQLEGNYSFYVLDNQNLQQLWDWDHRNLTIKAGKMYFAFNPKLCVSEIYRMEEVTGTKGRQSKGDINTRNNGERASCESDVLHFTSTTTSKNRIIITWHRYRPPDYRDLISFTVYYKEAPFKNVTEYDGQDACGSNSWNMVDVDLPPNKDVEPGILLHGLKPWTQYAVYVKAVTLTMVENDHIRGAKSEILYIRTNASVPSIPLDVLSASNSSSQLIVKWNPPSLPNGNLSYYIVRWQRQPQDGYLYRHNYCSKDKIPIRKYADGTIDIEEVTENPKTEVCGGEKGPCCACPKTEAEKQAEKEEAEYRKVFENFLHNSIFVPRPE
Chain of Insulin-like growth factor 1 receptor (P08069 741-1367 limits assumed): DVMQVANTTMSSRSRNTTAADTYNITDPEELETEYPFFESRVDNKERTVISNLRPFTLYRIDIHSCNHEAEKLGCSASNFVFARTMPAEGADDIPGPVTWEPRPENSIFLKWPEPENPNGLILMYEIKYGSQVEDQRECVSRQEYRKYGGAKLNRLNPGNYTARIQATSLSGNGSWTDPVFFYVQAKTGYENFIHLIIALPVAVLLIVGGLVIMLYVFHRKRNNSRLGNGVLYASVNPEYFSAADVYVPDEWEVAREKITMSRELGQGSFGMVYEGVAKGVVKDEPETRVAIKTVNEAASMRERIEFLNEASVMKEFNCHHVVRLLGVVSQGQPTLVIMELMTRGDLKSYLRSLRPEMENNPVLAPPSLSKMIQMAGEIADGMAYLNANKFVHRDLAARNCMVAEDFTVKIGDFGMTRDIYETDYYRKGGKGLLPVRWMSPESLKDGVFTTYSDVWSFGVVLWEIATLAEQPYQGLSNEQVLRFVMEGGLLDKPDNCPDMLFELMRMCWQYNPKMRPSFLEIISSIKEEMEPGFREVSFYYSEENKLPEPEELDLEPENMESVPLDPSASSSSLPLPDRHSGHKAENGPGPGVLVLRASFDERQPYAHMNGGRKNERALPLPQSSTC

[27] = target: Mitogen-activated protein kinase 1 (Homo sapiens, UniProt P28482); assay: Inhibition of ERK2 (unknown origin)
Chain of Mitogen-activated protein kinase 1 (P28482 whole entry): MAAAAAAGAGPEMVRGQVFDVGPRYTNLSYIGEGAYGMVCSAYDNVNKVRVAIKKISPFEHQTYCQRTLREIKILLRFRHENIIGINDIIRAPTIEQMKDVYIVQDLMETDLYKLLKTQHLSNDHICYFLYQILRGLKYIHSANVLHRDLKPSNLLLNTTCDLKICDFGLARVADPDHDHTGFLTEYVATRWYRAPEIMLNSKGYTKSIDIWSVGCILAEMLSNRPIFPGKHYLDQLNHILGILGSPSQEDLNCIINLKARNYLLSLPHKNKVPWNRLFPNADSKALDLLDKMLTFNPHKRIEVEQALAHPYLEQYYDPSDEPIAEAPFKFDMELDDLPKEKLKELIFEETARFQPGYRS

[28] = target: Serine/threonine-protein kinase Chk1 (Homo sapiens, UniProt O14757); assay: Inhibition of CHK1 (unknown origin)
[29] = target: Epidermal growth factor receptor (Homo sapiens, UniProt P00533); assay: Inhibition of EGFR (unknown origin)

IC50 (Ephrin type-B receptor 4): > 30 µM
IC50 [1]: > 30 µM
IC50 [2]: > 30 µM
IC50 (THP-1): 0.8 µM
IC50 [3]: 2.14 µM
fraction unbound [4]: 0.028
Papp [5]: 5 ×10⁻⁶ cm/s
AUC(0-t) at 6 h [6]: 13.3 µM·h
IC50 [7]: 0.0255 µM
inhibition [8]: Active
IC50 [9]: > 30 µM
IC50 [10]: > 30 µM
IC50 [11]: > 30 µM
IC50 [12]: > 30 µM
IC50 [13]: > 30 µM
IC50 [14]: > 30 µM
IC50 [15]: > 15 µM
IC50 [16]: > 30 µM
IC50 [17]: > 30 µM
IC50 [18]: > 30 µM
IC50 [19]: > 20 µM
IC50 [20]: > 30 µM
IC50 [21]: > 30 µM
IC50 [22]: > 30 µM
IC50 [23]: > 30 µM
IC50 [24]: > 30 µM
IC50 [25]: > 30 µM
IC50 [26]: > 30 µM
IC50 [27]: > 30 µM
IC50 [28]: > 30 µM
IC50 [29]: > 30 µM
Compound: Clc1ccc(-c2ccc(-c3nccn3-c3ccc(N4CCNCC4)cc3)o2)cc1

IC50 (THP-1): 1.49 µM
fraction unbound [4]: 0.016
Papp [5]: < 0.1 ×10⁻⁶ cm/s
Compound: O=C1c2oc(-c3ccc(Cl)cc3)cc2Cc2cc(N3CCNCC3)ccc2N1Cc1ccccc1-c1cncnc1
